H69AR growth 86K: proliferation blockers of H69AR lung cancer cells, primary screen, cell-based, human, 86K library. AID 598, 2007. H69AR lung tumor viability, ATP luminescence, 72 h; stronger effect = lower value. viability, % at 10 µM. actives 6% (n = 85,000);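 active = viability at or below 40%; inactive = viability above 40%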;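 note: multidrug resistant small cell line overexpressing MRP-1 efflux transporter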
PTEN del growth: growth suppression of PTEN-null HCT116, primary screen, cell-based, CellTiter-Glo | HCT116 PTEN-null viability, 60 h; stronger effect = lower value | actives 1.2% (n = 140,000) | viability, % at 10 µM;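 active = viability at or below a set limit, 4 SD under the median of all tested compounds, cut at about 3.7% in these data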;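 note: PTEN knockout HCT116 line with beta catenin targeted HCT116 as companion control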
Lung fibro prol: antiproliferative effect on LL 47 fibroblasts – human, LL 47 cells, CellTiter-Glo luminescence, primary screen; AID 719, 2007; actives 1.1% (n = 85,000); LL 47 human lung fibroblast viability, ATP luminescence; stronger effect = lower value; viability, % at 10 µM;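 active = viability at or below 50% in the single dose screen; inactive = viability above 50%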;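 note: compound exposure lasted 72 h before the ATP readout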
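Signal: luminescent ATP detection, CellTiter-Glo; assay system: LL 47 human lung fibroblasts; input: 1,150 cells/well; incubation: overnight cell rest, 72 h compound treatment at 37 °C; measure: % viability versus median cells-only luminescence; medium: IMEM growth medium with 15% fetal bovine serum; dosing: compound addition at 0.1% DMSO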
HUVEC prolif 384: inhibitors of HUVEC proliferation, primary screen, cell-based, 384-well | CellTiter-Glo luminescence, 72 h; stronger effect = lower value | actives 1.1% (n = 86,000) | viability, % at 10 µM (by protocol);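 active = viability at or below 30%; inactive = viability above 30%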
HCT116 bCat-KO: primary screen for growth suppressors in beta-catenin knockout HCT116 cells (colon tumor, human); HCT116 beta-catenin knockout viability, CellTiter-Glo, 60 h; stronger effect = lower value; viability, % at 10 µM; actives 1.5% (n = 140,000);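 active = viability at or under a set limit, the compound median less 4 SD, cut at about 6% in these data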
Each line names hits and unclear results; the compound was inactive in the other large screens. The entries come from a sample that favours hits as a whole.

CC(C)Cn1c(SCC(=O)N2CCN(S(=O)(=O)c3ccccc3)CC2)nc2ccccc21	H69AR growth 86K 31
COc1cc(C(=O)Oc2ccccc2N)cc(OC)c1OC	none
C=CCn1c(COc2cc(C)ccc2C(C)C)nnc1SCC(=O)c1c(N)n(C)c(=O)n(C)c1=O	none (no result: H69AR growth 86K, Lung fibro prol, HUVEC prolif 384)
CCOC(=O)c1cc(-c2ccccc2)sc1NC(=O)CC(C)C	none (no result: H69AR growth 86K, Lung fibro prol, HUVEC prolif 384)
CCN1CCN(c2ncc(C(=O)Nc3cc(Cl)ccc3OC)c3ccccc23)CC1	H69AR growth 86K 12, HUVEC prolif 384 19
CC(C)CCCCCCNC(=S)Nc1ccc(S(=O)(=O)N2CCOCC2)cc1	none (no result: H69AR growth 86K, Lung fibro prol, HUVEC prolif 384)
CCOc1ccc(NC(=O)CN2CCN(C3c4ccccc4-c4ccccc43)CC2)cc1	H69AR growth 86K 32
COc1ccccc1CN(Cc1nc2ccccc2c(=O)[nH]1)C(=O)Nc1ccccc1C	none
O=C(Nc1ccc([N+](=O)[O-])cn1)C1CC2CCC1C2 (configuration not stated)	none (no result: H69AR growth 86K, Lung fibro prol, HUVEC prolif 384)
O=C(Nc1ccc(N2CCOCC2)cc1)c1ccc(Cl)nc1	none
Cc1ccccc1N1C(=O)c2sc3nc4c(c(=O)n3c2C1=O)CCC4	H69AR growth 86K 3.4
Cc1ccc(C)c(NC(=O)c2ccc(S(=O)(=O)C(F)F)cc2)c1	none (no result: H69AR growth 86K, Lung fibro prol, HUVEC prolif 384)
Cc1cc(N2CCC3(CC2)OCCO3)n2nc(C)c(-c3ccc(Cl)cc3)c2n1	H69AR growth 86K 37 (no result: PTEN del growth, HCT116 bCat-KO)
O=C(c1ccccc1)N1N=C(c2ccccc2)CC1c1ccccc1[N+](=O)[O-] (configuration not stated)	none (no result: H69AR growth 86K, Lung fibro prol, HUVEC prolif 384)
O=C(NC1CCCCC1)C1CCC(CNS(=O)(=O)c2cccc3nsnc23)CC1 (configuration not stated)	none
CCC(=O)Oc1ccc(C/C(=N\O)c2ccc(O)cc2O)o1	H69AR growth 86K 16
COc1ccccc1N1CCN(C(=O)C2CC=CCC2C(=O)O)CC1 (configuration not stated)	none
Cc1nn(-c2ccccc2)c(Cl)c1CN(C(=O)CCl)c1cccc2ccccc12	PTEN del growth 1.4, HCT116 bCat-KO 1.8 (no result: H69AR growth 86K, Lung fibro prol, HUVEC prolif 384)
C[C@@H](C(=O)Nc1ccc2ccccc2c1)[C@H]1C[C@]1(C)[C@H](NS(=O)(=O)c1ccccc1)c1ccccc1	none (no result: H69AR growth 86K, Lung fibro prol, HUVEC prolif 384)
CCOc1cccc(NC(=O)C2CC(=O)N(C)C(=Nc3ccccc3)S2)c1 (configuration not stated)	H69AR growth 86K 21
Cc1nc2nc(SCC(=O)NCc3ccco3)nn2c(C)c1Cc1c(F)cccc1Cl	H69AR growth 86K 34.9
Cc1ccc(NC(=O)c2ccc(Cl)c(N3C(=O)C=CC3=O)c2)cc1	none (no result: H69AR growth 86K, Lung fibro prol, HUVEC prolif 384)
O=C(NCC12CC3CC(CC(C3)C1)C2)c1cc2n(n1)C(C(F)(F)F)CC(c1ccco1)N2 (configuration not stated)	H69AR growth 86K 34
Cc1ccccc1N1CCN(C(=O)CCN2C(=O)c3ccccc3C2=O)CC1	none (no result: H69AR growth 86K, Lung fibro prol, HUVEC prolif 384)
CCOc1ccc(NC(=O)c2cc3c(C)nc4ccccc4c3o2)cc1	H69AR growth 86K 30
Cc1ccccc1Oc1nc2c(C)cccn2c(=O)c1/C=C(\C#N)C(=O)Nc1c(C)n(C)n(-c2ccccc2)c1=O	none (no result: H69AR growth 86K, Lung fibro prol, HUVEC prolif 384)
CCn1c(=O)c2c(O)cc(=O)oc2c2ccccc21	none (no result: H69AR growth 86K, Lung fibro prol, HUVEC prolif 384)
CC1CC(C)(C)NC(=S)N1CCCC(=O)N1CCN(c2ccccc2F)CC1 (configuration not stated)	none (no result: H69AR growth 86K, Lung fibro prol, HUVEC prolif 384)
COc1ccc2cc3cc(C(=O)NCCc4ccc(OC)c(OC)c4)oc3nc2c1	H69AR growth 86K 29, HUVEC prolif 384 25
CC1CC1c1ccc(/C=C(\C#N)C(=O)Nc2cccc(Cl)c2Cl)o1 (configuration not stated)	none (no result: H69AR growth 86K, Lung fibro prol, HUVEC prolif 384)
O=C(Nc1nc(-c2ccccn2)cs1)c1ccc(Cl)s1	H69AR growth 86K 2.9, Lung fibro prol 28, HUVEC prolif 384 28
Cc1oc(-c2ccccc2)cc1C(=O)Nc1cccc2ccccc12	H69AR growth 86K 34
Cc1ccccc1NC1=C(Cl)C(=O)OC1OC(=O)c1ccco1 (configuration not stated)	H69AR growth 86K 9.9
Cc1ccccc1N=Cc1cccc(O)c1O	none (no result: H69AR growth 86K, Lung fibro prol, HUVEC prolif 384)
CC(=O)Nc1ccc(S(=O)(=O)Nc2nccc(/C=C/c3ccc(Cl)cc3)n2)cc1	none (no result: H69AR growth 86K, Lung fibro prol, HUVEC prolif 384)
O=C(O)C1CCCCC1C(=O)Nc1ccc2c(c1)OCCO2 (configuration not stated)	none
Cc1ccc(Nc2nc(N/N=C/c3c[nH]c4ccccc34)nc(N3CCOCC3)n2)cc1	PTEN del growth 2.8, HCT116 bCat-KO 5.1 (no result: H69AR growth 86K, Lung fibro prol, HUVEC prolif 384)
C#CCn1c(=NC(=O)c2ccc(Br)s2)sc2cc(NC(C)=O)ccc21	none (no result: H69AR growth 86K, Lung fibro prol, HUVEC prolif 384)
CC(=O)c1ccc(OC2OCCOC2Oc2ccc(C(C)=O)cc2)cc1 (configuration not stated)	none (no result: H69AR growth 86K, Lung fibro prol, HUVEC prolif 384)
NC(=O)N/N=C/c1cc(Br)ccc1OC(=O)c1ccccc1	none (no result: H69AR growth 86K, Lung fibro prol, HUVEC prolif 384)
CSc1cccc(NC(=O)C2CCCN(S(=O)(=O)c3ccc(F)cc3)C2)c1 (configuration not stated)	H69AR growth 86K 21
Cc1csc(NC(=O)c2c(O)c3c(n(CC(C)C)c2=O)CCCC3)n1	H69AR growth 86K 33
Cc1cc(NC(=O)CSc2nc(-c3ccco3)cc(C(F)(F)F)n2)no1	none (no result: H69AR growth 86K, Lung fibro prol, HUVEC prolif 384)
COc1ccc(OCCCC(=O)Nc2cccc([N+](=O)[O-])c2C)cc1	none (no result: H69AR growth 86K, Lung fibro prol, HUVEC prolif 384)
CCCc1cc(C(=O)NNC(=S)NC(C)c2ccccc2)cs1 (configuration not stated)	none (no result: H69AR growth 86K, Lung fibro prol, HUVEC prolif 384)
O=C(Cn1c2ccccc2c(=O)c2ccccc21)N/N=C/c1ccc(N2CCCC2)c([N+](=O)[O-])c1	HCT116 bCat-KO 2.7 (no result: H69AR growth 86K, Lung fibro prol, HUVEC prolif 384)
O=C(NCC(=O)N(c1cccnc1)C(C(=O)NC1CCCCC1)c1cccnc1)c1ccco1 (configuration not stated)	none
CC(NC(=O)Nc1nnc(C(F)(F)F)s1)(C(F)(F)F)C(F)(F)F	H69AR growth 86K 6.2, PTEN del growth 1.8, Lung fibro prol 28, HUVEC prolif 384 28, HCT116 bCat-KO 2.4
Cn1ncc(Br)c1C(=O)NC12CC3CC(CC(C3)C1)C2	none (no result: H69AR growth 86K, Lung fibro prol, HUVEC prolif 384)
O=C(Nc1nc(-c2ccccn2)cs1)c1ccc(S(=O)(=O)N2CCCCC2)cc1	Lung fibro prol 48 (no result: PTEN del growth, HCT116 bCat-KO)
O=C(C1CCC(CNS(=O)(=O)c2cccc3nsnc23)CC1)N1CC=C(c2ccccc2)CC1 (configuration not stated)	H69AR growth 86K 39.3
N#C/C(=C\c1cccc(NC(=O)c2ccccc2Cl)c1)C(=O)NCCc1ccccc1	PTEN del growth 1.5, HCT116 bCat-KO 1.2 (no result: H69AR growth 86K, Lung fibro prol, HUVEC prolif 384)
CC(=O)NC1(C(Cl)(Cl)Cl)Oc2ccccc2O1	none (no result: H69AR growth 86K, Lung fibro prol, HUVEC prolif 384)
CC(C)(C)c1nn2cnnc2n(/N=C/c2ccccc2)c1=O	none (no result: H69AR growth 86K, Lung fibro prol, HUVEC prolif 384)
C=CCOc1ccccc1/C=c1\sc2nc(=O)c(C)nn2c1=O	H69AR growth 86K 33
CCNc1ccc(Br)cc(C(=O)/C=C/c2ccccc2Cl)c1=O	H69AR growth 86K 2.0, Lung fibro prol 40, HUVEC prolif 384 7.6 (no result: PTEN del growth, HCT116 bCat-KO)
CCOC(=O)c1ccccc1OCc1cc(/C=N/n2cncn2)ccc1OC	H69AR growth 86K 34
Cc1nc(NC(C)C)c2cnn(CCc3ccccc3)c2n1	none (no result: H69AR growth 86K, Lung fibro prol, HUVEC prolif 384)
N#Cc1c(N)c(C#N)c(-c2ccc(O)cc2)c2c1CCCC2	none
COc1ccc2[nH]c(C)c(C(=O)CN3CCN(C(=O)c4ccco4)CC3)c2c1	none (no result: H69AR growth 86K, Lung fibro prol, HUVEC prolif 384)

Compound activity (PubChem BioAssay)
